Shown are actives, neighbours in structure and some others; about 2% of the full set was active somewhere.
CCR6 antagonist: blocks CCL20-driven beta-arrestin recruitment at human CCR6; CHO-K1 CCR6 PathHunter beta-arrestin, luminescence, CCL20-stimulated; inhibition, % at 20 µM; actives 0.49% (n = 340,000);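 active = compounds whose inhibition of the agonist-driven luminescence signal at 20 µM reaches about 50%, limit read from the data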;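 also: cells stimulated with CCL20 at 14 nM final; plate controls were DMSO with CCL20 for no effect and DMSO without agonist for full effect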
EBI2 block: antagonists of human EBI2 receptor; P32249; EBI2 beta-arrestin recruitment, luminescence, 7a,25-OHC stimulated; inhibition, % at 5 µM; actives 0.81% (n = 360,000); AID 651636; in the data active = inhibition above about 38%;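 also: enzyme fragment complementation signal reports receptor beta-arrestin coupling in cells; 0% = agonist plus DMSO wells and 100% = wells without agonist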
Target sequence (P32249 whole entry, looked up, the tested form may be a part): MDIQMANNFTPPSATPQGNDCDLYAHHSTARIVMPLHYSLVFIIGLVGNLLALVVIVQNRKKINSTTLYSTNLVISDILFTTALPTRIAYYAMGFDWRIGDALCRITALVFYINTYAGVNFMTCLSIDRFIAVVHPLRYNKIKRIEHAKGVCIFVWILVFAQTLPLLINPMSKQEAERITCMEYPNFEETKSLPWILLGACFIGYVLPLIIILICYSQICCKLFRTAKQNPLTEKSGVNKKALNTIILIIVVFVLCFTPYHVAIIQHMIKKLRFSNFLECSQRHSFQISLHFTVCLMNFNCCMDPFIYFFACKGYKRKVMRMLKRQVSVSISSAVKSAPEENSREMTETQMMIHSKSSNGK
APJ ag: APJ receptor agonism | activation, % at 20 µM | P35414 | CHO-K1 APJ PathHunter beta-arrestin, luminescence; 0% DMSO wells, 100% apelin | actives 0.11% (n = 330,000);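 active = activation more than six SD over the plate average, tested at 20 µM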;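 also: 0% = DMSO alone and 100% = apelin-13 at 10 nM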
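Material: engineered CHO-K1 APJ arrestin reporter cells; amount: 1000 CHO-K1 reporter cells seeded per well; incubation: compound stimulation 90 min at 25 °C, detection 60 min; signal: luminescent beta-gal fragment complementation, chemiluminescent substrate; read-out basis: APJ agonist activity; controls: DMSO-only wells as negative, 10 nM Apelin-13 as positive control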
FXN GAA850 act: activators of GAA850 frataxin (FXN) promoter. HEK293 lucGAA850 FXN promoter luciferase reporter, 24 h; percent of 10 µM SAHA response. activation, % at 6 µM. actives 0.56% (n = 360,000). AID 540364;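 active = activation above the average of all compounds screened plus 3 SD, cutoff fixed separately per campaign, cut at about 7.5% in these data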;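 also: 0% = DMSO wells and 100% = 10 µM SAHA wells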
CXCR6 inh: inhibitors of human CXCR6 receptor; CHO-K1 PathHunter CXCR6 beta-arrestin, luminescence; inhibition, % at 20 µM; actives 0.36% (n = 360,000); in the data active = inhibition above about 34%, passing the limit was not always enough;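 also: antagonist mode with CXCL16 agonist at 10 nM final; 0% = 10 nM CXCL16 with DMSO and 100% = unstimulated wells without agonist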
Target sequence (O00574 whole entry, looked up): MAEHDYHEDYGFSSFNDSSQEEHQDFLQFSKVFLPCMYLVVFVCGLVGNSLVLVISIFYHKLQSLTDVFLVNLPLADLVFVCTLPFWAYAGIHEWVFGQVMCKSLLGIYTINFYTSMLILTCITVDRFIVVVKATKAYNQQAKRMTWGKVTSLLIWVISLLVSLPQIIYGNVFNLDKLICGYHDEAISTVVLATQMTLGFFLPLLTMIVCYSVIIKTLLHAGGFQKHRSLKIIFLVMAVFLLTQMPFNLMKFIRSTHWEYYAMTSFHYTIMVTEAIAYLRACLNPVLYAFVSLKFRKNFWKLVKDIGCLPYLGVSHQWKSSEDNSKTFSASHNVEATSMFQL
APJ antag: antagonists of human APJ apelin receptor. CHO-K1 APJ beta-arrestin complementation, luminescence. inhibition, % at 20 µM. actives 0.32% (n = 330,000);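 active = inhibition above about 40% at 20 µM, limit read from the data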;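 also: cells challenged with 10 nM apelin-13 agonist together with compound; plate controls were apelin-13 plus DMSO wells for no effect and DMSO wells lacking apelin-13 for full effect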
APJ antag conf: confirmation of human APJ apelin receptor antagonists; shares compounds with APJ antag; APJ beta-arrestin recruitment, luminescence, antagonist mode; inhibition, % at 20 µM; actives 66% (n = 950); in the data active = inhibition above about 50%
GAA30 FXN cntr: GAA30 FXN promoter activation counter-screen. shares compounds with FXN GAA850 act. HEK293 lucGAA30 FXN promoter luciferase, 24 h; DMSO = 0%, 5 µM ipriflavone = 100%. activation, % at 6 µM. actives 66% (n = 1,900);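 active = mean activation above the mean of solvent-only control wells plus 3 SD, cut at about 22% in these data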;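 also: counterscreen of GAA850 promoter hits where activity marks nonselective or luminescence artifacts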
GAA850 confirm: GAA850 FXN promoter activation confirmation. shares compounds with FXN GAA850 act. HEK293 lucGAA850 FXN promoter luciferase reporter, 24 h; 100% = activation by SAHA. activation, % at 6 µM. actives 86% (n = 1,900);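 active = mean activation above a set limit taken from the primary screen, cut at about 8% in these data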;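 also: 0% = DMSO wells and 100% = 10 µM SAHA wells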
CXCR6 antag conf: CXCR6 antagonism confirmation, single concentration. shares compounds with CXCR6 inh. CHO-K1 CXCR6 PathHunter beta-arrestin, luminescence. inhibition, % at 20 µM. actives 65% (n = 700);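 active = mean inhibition over four retests above 40%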;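 also: receptor stimulated with 10 nM CXCL16 agonist; beta-galactosidase fragment complementation upon beta-arrestin recruitment to receptor; plate controls were CXCL16 plus DMSO for no effect and DMSO without CXCL16 for full effect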
Starred values were filed as active, the others as inactive; . = no result given.

SMILES	CCR6 antagonist	EBI2 block	APJ ag	FXN GAA850 act	CXCR6 inh	APJ antag	APJ antag conf	others
Cn1c(NC(=S)Nc2ccccc2)nc2ccccc21	-19.4	7.1	-3.9	8.2*	-9.6	40.7*	13.8	GAA30 FXN cntr=84.9*;GAA850 confirm=27.3*
COc1cc2ccccc2cc1C(=O)N1CCN(c2ccccn2)CC1	6.8	37.1	1.2	0.1	-3.5	22.3	.
CC(C)(C)C(=O)COc1ccccc1[N+](=O)[O-]	-15.6	-4.7	-2.3	3.5	-12.3	-2.0	.
C/C=C/c1ccc(OCCCCN(C)Cc2ccccc2)c(OC)c1	1.2	0.1	-4.5	9.5*	7.8	50.9*	17.7	GAA30 FXN cntr=16.2;GAA850 confirm=13.2*
CC(=O)c1ccc(N=Nc2ccc(N)cc2)cc1	46.6	9.2	-5.1	-2.2	28.7	46.3*	48.8
CC(=O)Nc1ccc(NC(=O)CCC(=O)OCC(=O)c2cccc([N+](=O)[O-])c2)cc1	38.5	14.5	-9.7	2.1	26.9	47.2*	86.4*
O=C(COC(=O)c1cc2ccccc2oc1=O)c1cccc([N+](=O)[O-])c1	51.7*	11.7	-6.3	1.5	28.7	48.1*	82.9*
CC(C(=O)NCCS(=O)(=O)c1ccc(Cl)cc1)S(=O)(=O)c1ccc(Cl)cc1 (centres undefined)	6.1	6.7	-4.2	1.0	-3.0	10.3	.
CC(C)(C)c1ccc(-n2nc(C#N)c(Cl)cc2=O)cc1	49.8	82.5*	-1.5	-8.3	60.8*	60.0*	83.4*	CXCR6 antag conf=69.5*
Cc1cccnc1Nc1nc(-c2ccccn2)cs1	72.0*	75.8*	-10.5	-18.1	71.5*	79.6*	103.2*	CXCR6 antag conf=88.6*
COCCN1C(=O)CSCC1(C)C(=O)Nc1c(C)cccc1C (centres undefined)	.	-9.2	.	.	.	.	.
Cc1ccc(CNC(=O)C23CN(Cc4ccccc4)CC2C(c2ccc([N+](=O)[O-])cc2)=NO3)cc1 (centres undefined)	5.1	-6.0	-1.4	0.8	-2.1	-17.0	.
O=C(Nc1nc2c(F)cc(F)cc2s1)c1ccccn1	79.4*	63.4*	-8.1	3.9	49.3*	79.8*	83.6*	CXCR6 antag conf=68.5*
CCNC(=O)N(C)C[C@H]1N[C@@](C)(C(=O)OC)[C@H]2C(=O)N(Cc3ccccc3)C(=O)[C@@H]12	-6.8	-11.1	-4.3	-1.4	2.2	-0.6	.
CCCS(=O)(=O)NC(=O)C1(C)CCN(C(=O)c2cccc(C)c2C)C1 (centres undefined)	.	-1.0	.	-1.3	3.8	.	.
O=C(NCc1ccccc1)/C(=C\c1cccc([N+](=O)[O-])c1)NC(=O)c1ccco1	.	-3.0	.	-1.6	3.7	.	.
N#C/C(=C\c1cccnc1)c1nc2ccccc2[nH]1	4.0	-12.5	-0.8	-1.0	-3.8	5.9	.
Cc1ccccc1OCCC(=O)OCC(=O)Nc1c(F)cccc1F	3.2	-26.1	4.4	-0.3	-7.6	14.4	.
CCc1cccc(NC(=O)Cn2c(=O)n(CCC(=O)NCC3CCCO3)c(=O)c3cc(OC)c(OC)cc32)c1 (centres undefined)	5.2	3.8	0.5	-1.1	3.1	10.4	.
CCn1cc(S(=O)(=O)Nc2cccnc2)cn1	-3.4	-4.8	5.5	1.1	-1.0	44.5*	22.0
O=S(=O)(N/N=C\c1ccc(-c2ccccc2Cl)o1)c1ccccc1	45.6	13.5	-12.2	0.8	16.3	58.7*	58.7*
COc1ccc(Cc2c(-c3ccc(F)cc3)nc3cc(C)c(Br)c(C)n23)c(C)c1	.	10.6	.	.	2.7	.	.
CC(=O)Nc1cccc(OCC(O)Cn2cnc3ccccc32)c1 (centres undefined)	-11.8	-8.2	-1.9	0.1	1.5	-7.2	.
CC(=O)c1ccc(OC2(C)CCN(Cc3csc4ccccc34)C2)cc1 (centres undefined)	.	5.9	.	-0.6	-11.6	.	.
COc1ccc(-c2csc(NC(=S)NC(=O)/C=C/c3ccc(C(C)C)cc3)n2)cc1OC	17.2	-2.5	-12.0	-2.0	21.8	41.3*	43.6
SMILES	CCR6 antagonist	EBI2 block	APJ ag	FXN GAA850 act	CXCR6 inh	APJ antag	APJ antag conf	others
NC(=O)CSc1nc2ccc([N+](=O)[O-])cc2[nH]1	17.9	-5.5	-0.1	2.0	6.9	4.9	.
O=C(NNC(=S)Nc1ccccc1)Nc1ccccc1	53.6*	-2.0	-3.0	7.7*	71.2*	43.0*	38.9	GAA30 FXN cntr=35.6*;GAA850 confirm=11.3*;CXCR6 antag conf=38.7
Cc1cc(S(=O)(=O)NCc2ccccc2)ccc1OCC(=O)N1CCCC1	4.0	-2.0	-3.8	-0.7	-0.6	-7.3	.
CC(C)CN1CCC(C(=O)NC(c2ccc(F)cc2)c2ccc3ccccc3n2)CC1 (centres undefined)	.	-0.2	.	-2.8	12.2	.	.
COc1cccc(OCc2nc3ccccc3c(=O)n2N)c1	-10.6	-13.5	-1.7	3.2	2.4	42.8*	-31.5
Cc1cccc(NC(=S)N=Nc2c(O)n(CN3CCOCC3)c3ccccc23)c1C	45.8	8.1	-6.2	-1.9	30.8	9.9	.
COc1cc([N+](=O)[O-])ccc1NC(=S)NNC(=O)CCC(=O)Nc1ccccc1Cl	33.8	7.3	-13.7	1.7	31.0	44.5*	50.9*
CC1(C(=O)NS(=O)(=O)c2cccs2)CCN1C(=O)CC1CCCCC1 (centres undefined)	.	-0.8	.	1.5	-0.5	.	.
Cc1ccc(OCC(=O)OCC(=O)c2cccc([N+](=O)[O-])c2)cc1C	51.3*	23.8	-19.2	0.3	38.7	56.8*	54.9*
O=C1[C@H]2[C@@H](c3ccc(Cl)cc3)N3C(=O)N(c4cccc(Br)c4)C(=O)[C@@]3(Cc3ccc(Cl)cc3)[C@H]2C(=O)N1C1CCCCC1	14.7	0.5	6.7	6.6	1.6	6.5	.
N#Cc1c([N+](=O)[O-])cc([N+](=O)[O-])cc1S(=O)(=O)Cc1ccccc1	105.9*	5.6	-1.4	-10.9	94.6*	63.8*	60.9*	CXCR6 antag conf=86.9*
Cc1cc(C)cc(C(=O)OCC(=O)Nc2ncccn2)c1	0.4	-16.8	-2.5	1.7	-1.1	8.6	.
Cc1ccc(NC(=S)NNc2ccc(C(=O)O)cc2[N+](=O)[O-])cc1C	36.3	8.1	-6.2	2.3	40.9*	42.0*	49.9	CXCR6 antag conf=42.2*

High-throughput results deposited in PubChem BioAssay by several laboratories.
